Screens from PubChem BioAssay.
MrgX1 antagonist – antagonists of human MrgX1 receptor. Q96LB2. 310,000 tested, 1.3% active. MRGX1-HEK293 calcium flux, Fluo-4, BAM8-22 antagonism; active compounds read low. B-score at 10 µM;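 active = calcium-response B-score plate-corrected more than 3 library SD below zero, starting fluorescence within 5 deviations, no agonist response on first addition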;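 note: peak minus trough fluorescence over baseline after final BAM8-22 challenge near maximal dose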
Target sequence (Q96LB2 whole entry, looked up): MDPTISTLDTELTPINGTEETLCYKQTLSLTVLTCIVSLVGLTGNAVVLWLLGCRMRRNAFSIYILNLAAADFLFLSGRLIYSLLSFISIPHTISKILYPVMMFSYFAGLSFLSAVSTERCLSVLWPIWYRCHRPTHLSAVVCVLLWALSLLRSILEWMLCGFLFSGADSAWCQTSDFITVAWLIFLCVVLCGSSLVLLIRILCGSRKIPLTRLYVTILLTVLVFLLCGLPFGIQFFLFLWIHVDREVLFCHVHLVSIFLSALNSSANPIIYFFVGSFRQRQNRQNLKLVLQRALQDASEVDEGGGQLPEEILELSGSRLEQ
RGS4 inh – inhibitors of human RGS4; P49798; HEK293 M3R/RGS4 inducible, Fluo-4 calcium flux; active compounds read high; triggered by carbachol at its EC20; B-score at 10 µM; 310,000 tested, 0.45% active;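 active = B-score, a plate-corrected calcium signal, over three deviations above library mean, with baseline fluorescence within five deviations of library mean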;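 note: RGS4 expression induced by doxycycline in cells with stable M3 receptor; B-score is computed from the integrated fluorescence ratio over baseline after carbachol; higher B-score means a larger calcium signal and so more RGS4 inhibition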
Target sequence (P49798 whole entry, looked up): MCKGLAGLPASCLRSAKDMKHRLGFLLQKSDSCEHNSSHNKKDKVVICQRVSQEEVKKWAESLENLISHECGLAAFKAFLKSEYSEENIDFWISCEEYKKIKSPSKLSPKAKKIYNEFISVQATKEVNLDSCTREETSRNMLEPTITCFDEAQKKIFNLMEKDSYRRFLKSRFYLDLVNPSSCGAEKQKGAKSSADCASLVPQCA
RGS4 pot – RGS4 potentiation or activation; B-score at 10 µM; AID 463111; 310,000 tested, 0.92% active; HEK293 M3R/inducible RGS4, carbachol calcium flux Fluo4; active compounds read low;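 active = B-score of the integrated calcium signal more than 4 SD below the library mean, with starting fluorescence not abnormally high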;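 note: negative B-score means reduced calcium response which marks RGS4 activation or potentiation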
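Also added: carbachol at ECmax as muscarinic agonist stimulus; Assay system: HEK293 cells with stable M3R and inducible RGS4; Timing: overnight RGS4 induction, 30 min dye load 37 °C, 20 min compound RT; Measured by: Fluo4-AM (2 µM) calcium-flux fluorescence, kinetic read.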
MrgX1 PAM – human MrgX1 positive allosteric modulation, primary screen; AID 588675; MrgX1-HEK293, Fluo-4 calcium flux, FDSS; active compounds read high; 310,000 tested, 0.63% active; Q96LB2; B-score at 10 µM;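 active = plate-corrected calcium response at least 3 library SD above typical, normal starting fluorescence, not activating the receptor alone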;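 note: compound read alongside a low EC10 to EC30 dose of BAM8-22 agonist; peak minus trough fluorescence over baseline measured at the second addition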
MrgX1 agonist – human MrgX1 receptor agonism, primary screen. Q96LB2. MrgX1-HEK293 cells, Fluo-4 calcium fluorescence, agonist mode; active compounds read high. B-score at 10 µM. 310,000 tested, 0.44% active;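 active = calcium response B-score plate-corrected fluorescence ratio at least 3 library SD, with starting fluorescence B-score inside 5 SD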
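Test system: Stable human MrgX1 HEK293 cell line | Schedule: Overnight plating before 1 h dye loading | Read-out basis: Baseline-normalised fluorescence change ratio, B-scored | Detection: Kinetic calcium dye fluorescence, Fluo-4 NW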
RGS4 act valid – confirmation of RGS4 activators. shares compounds with RGS4 pot. HEK293 M3R/RGS4 inducible, carbachol calcium flux Fluo4. inhibition, % at 10 µM. 1,100 tested, 89% active. AID 602282;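 active = inhibition above 3 SD of the buffer control wells, cut at about 41% in these data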;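 note: signal is the integrated peak-minus-minimum Fluo4 fluorescence over baseline ratio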
RGS4 act ctr – RGS4 activator counter-screen hit in non-induced cells. shares compounds with RGS4 pot. 1,100 tested, 82% active. inhibition, % at 10 µM. HEK293 M3R non-induced RGS4, Fluo4 calcium flux; after carbachol challenge at its EC90. AID 602283;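 active = inhibition exceeding 3 SD of buffer-only control wells, cut at about 26% in these data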;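 note: percent drop in integrated peak-minus-baseline over baseline Fluo4 ratio after carbachol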
Active calls of the source: *; i = inactive; . = no result given. A selection: hits, their analogues and other compounds. The true share with any hit is near 3.5%.

SMILES	MrgX1 antagonist	RGS4 inh	RGS4 pot	MrgX1 PAM	MrgX1 agonist	RGS4 act valid	RGS4 act ctr
COc1ccc(CN2CCCC(C(=O)c3ccc4c(c3)OCO4)C2)c(F)c1 (stereo not given)	i	i	-8.3*	i	i	91*	81*
CCOC(=O)c1c(C)n(C)c2ccc(O)c(CN3CCN(C)CC3)c12	i	i	i	i	i	.	.
CC(=O)c1ccc(N2CCN(C(=O)c3cc(-c4ccncc4)nc4ccc(Br)cc34)CC2)cc1	i	i	-9.3*	i	i	68*	0
Cc1cc(NC(=O)CSc2cn(CCNC(=O)c3ccc(F)cc3)c3ccccc23)no1	i	i	-7.7*	i	i	69*	33*
CC(NS(=O)(=O)OCC(Cl)(Cl)Cl)c1ccc(C(C)(C)C)cc1 (stereo not given)	i	i	-8*	i	i	91*	94*
CN(C)CCCN(C(=O)CCSc1ccccc1)c1nc2cc3c(cc2s1)OCO3	i	i	i	i	i	.	.
CCOC(=O)c1cc(NC(=O)Cc2ccc(S(=O)(=O)N3CCOCC3)s2)cc(C(=O)OCC)c1	i	i	-8*	i	i	64*	36*
COc1ccc(NC(=O)c2ccc3ccccc3n2)cc1S(=O)(=O)N1CCCCC1	i	i	-8.6*	i	i	92*	49*
c1ccc(-c2[nH]ncc2CN2CCc3ccccc3C2)cc1	i	i	i	i	i	.	.
CCCCn1c(-c2csc(CCC)c2)n[nH]c1=S	i	i	-12*	i	i	58*	84*
COc1ccccc1OCC(=O)Nc1ccc(NC(=O)COc2ccccc2OC)cc1	i	i	i	i	i	.	.
CC(C)c1ccc(-c2cc(C(=O)N3CCOCC3)c3cc(Br)ccc3n2)cc1	i	i	-8.4*	i	i	80*	38*
O=C(c1cc(S(=O)(=O)N2CCOCC2)ccc1Cl)N1CCc2ccccc2C1	i	i	i	i	i	.	.
COc1ccc(-c2nn(-c3ccccc3)cc2C(=O)Nc2nccs2)cc1	i	i	-8.7*	i	i	68*	0
O=C(O)c1ccccc1NS(=O)(=O)c1ccc(NNC(=S)Nc2ccc(OC(F)F)cc2)c([N+](=O)[O-])c1	.	i	-12*	.	.	0	0
c1ccc(COc2ccc(OCCCN3CCCCC3)cc2)cc1	i	i	-7.7*	i	i	90*	63*
CS(=O)(=O)N(CC(=O)NCc1ccncc1)c1ccc(F)c(Cl)c1	i	i	i	i	i	.	.
O=C(CNC(=O)C1CCCCC1)Nc1ccccc1	i	i	i	i	i	.	.
CN(C)CC/C=C1\c2ccccc2COc2ccccc21	i	i	-8*	i	i	94*	93*
CC(=O)/C(=N\Nc1ccccc1)Sc1cccc2cccnc12	-4.7*	i	i	i	i	.	.
CC(C)(c1ccccc1)c1ccc(OCCn2cnc3ccccc3c2=O)cc1	i	i	-8.8*	i	i	90*	58*
C#CCOCCOCCOCCNc1nc(N2CCN(C(=O)CCCCCCCCCCNC(=O)Cn3cc(CCCCCN)nn3)CC2)nc(N2CCN(C(=O)CCCCCCCCCCNC(=O)[C@H](CO)n3cc(CCCCCN)nn3)CC2)n1	i	.	.	i	i	.	.
CC1CCCN(C(=O)COC(=O)c2cc(-c3cccs3)nn2-c2ccccc2)C1 (stereo not given)	i	i	-10*	i	i	92*	70*
Cc1ccc(C)c(COc2coc(CN3CCN(C(=O)c4ccco4)CC3)cc2=O)c1	i	i	i	i	i	.	.
CN(CC(=O)Nc1cccc(F)c1)CC(=O)Nc1cccc(S(=O)(=O)N2CCCCCC2)c1	i	i	-7.7*	i	i	62*	33*
SMILES	MrgX1 antagonist	RGS4 inh	RGS4 pot	MrgX1 PAM	MrgX1 agonist	RGS4 act valid	RGS4 act ctr
O=C1CCSc2ccc(Cl)cc2N1Cc1ccc(Cl)cc1	i	i	-10*	i	i	90*	86*
COc1ccc(NC(=O)CCn2cccc2)c(OC)c1	i	i	i	i	i	.	.
COc1ccccc1OCC(=O)Nc1cccc(-c2nnc(-c3ccco3)o2)c1	i	i	-8.1*	i	i	78*	28*
COc1ccc(C(O)(CCN2CCCCC2)C2CCCCC2)cc1 (stereo not given)	i	i	-10*	i	i	92*	95*
Cc1cccc(NS(=O)(=O)c2ccc(C(=O)N3CCN(c4ccccc4O)CC3)cc2)c1C	i	i	-8.3*	i	i	85*	70*
COc1ccc(N2CC(C(=O)Nc3nnc(SCC(=O)N4CCOCC4)s3)CC2=O)cc1 (stereo not given)	i	i	i	i	i	.	.
Cc1ccc(NC(=O)CN(C)C(=O)c2cc(-c3ccco3)nc3ccccc23)cc1	i	i	-8.3*	i	i	61*	0
COc1ccc(N(CC(=O)Nc2cccnc2)S(=O)(=O)c2ccccc2)cc1OC	i	i	i	i	i	.	.
CN(C(=O)COc1ccc(Oc2ccccc2)cc1)C1CCS(=O)(=O)C1 (stereo not given)	i	i	i	i	i	.	.
Cc1ccc(C)c(OCC(O)CN2CCc3ccccc3C2)c1C (stereo not given)	i	i	i	i	i	.	.
Cc1nc(-c2ccc(S(=O)(=O)Oc3ccc(Cl)cc3Cl)s2)cs1	i	i	-8.4*	i	i	89*	71*
COc1ccc(/C=C/CN2CCCC(CCC(=O)NCc3ccc(F)c(F)c3)C2)cc1 (stereo not given)	i	i	-7.8*	i	i	92*	87*
O=C1C2CSCN2C(=O)CN1CCCN1CCN(C(c2ccccc2)c2ccccc2)CC1 (stereo not given)	i	i	-8*	i	i	84*	34*
COC(=O)C1(Cc2ccc(O)c(CC3OC3(C)C)c2)OC(=O)C(O)=C1c1ccc(O)cc1 (stereo not given)	i	i	i	i	i	.	.
O=C(CSCc1ccccc1)N1CCN(c2ccc(F)cc2)CC1	i	i	i	i	i	.	.
O=C(Cc1c[nH]c2ccccc12)NCc1ccccc1F	i	i	i	i	i	.	.
O=C(CN1CCCC1)N1c2ccccc2Sc2ccccc21	i	i	-9.5*	i	i	92*	69*
